The values below come from ChEMBL document CHEMBL1121617, “Antihypertensive ureidopiperidines” (1980).

Test [1] deals with Rattus norvegicus. Briefly: The percent fall in systolic blood pressure at 1.5 / 4 h after peroral administration of 50 mg/kg in DOCA/saline hypertensive rats at 2 hr. In kind it is functional, Artery. Particulars: route oral.
The test system of test [2] is Rattus norvegicus. Briefly: Starting systolic blood pressure at dose of 50 mg/kg in rat. In kind it is functional, Artery. The method in brief: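 Mean systolic blood pressure before dosing for each group of four DOCA/saline hypertensive rats given 50 mg/kg orally. It indicates how far hypertension was established.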
The subject of test [3] is Rattus norvegicus. Briefly: The percent fall in systolic blood pressure at 1.5 / 4 hr after peroral administration of 50 mg/kg in DOCA/saline hypertensive rats at 24 hr; Non significant. Set-up: dose 50 mg/kg. Format: functional, organism-based. Conditions: Artery, at 50 mg/kg.
Test [4] concerns Rattus norvegicus. Briefly: The percent fall in systolic blood pressure at 1.5 / 4 hr after peroral administration of 50 mg/kg in DOCA/saline hypertensive rats at 2 hr; Non significant. In kind it is functional, organism-based. Further details: dose 50 mg/kg. Conditions: Artery, at 50 mg/kg.
Test [5] has as its system Rattus norvegicus. Briefly: Percent fall in systolic blood pressure at 1.5 / 4 hr after peroral administration of 50 mg/kg in DOCA/saline hypertensive rats at 6 h; Non significant. Further details: dose 50 mg/kg. In kind it is functional, organism-based. Conditions: Artery, at 50 mg/kg.

On to `O=C(Nc1ccccc1)NC1CCN(CC(O)C2COc3ccccc3O2)CC1` (stereo in doubt; 31) [listing 1 of 2 here], for which, in the test with Rattus norvegicus [1], the Fall came to 35%. Further, the SP in the test on Rattus norvegicus [2] (50 mg/kg) is 171 mmHg.
`O=C(Nc1ccc(Cl)cc1)NC1CCN(CC(O)C2COc3ccccc3O2)CC1` (stereo not given): the Fall entry in the test on Rattus norvegicus [3], in the test on Rattus norvegicus [4] and with Rattus norvegicus [5] was “Not significant” each time. Besides, the SP with Rattus norvegicus [2] amounted to 178 mmHg.
Turning to `O=C(Nc1ccccc1)NC1CCN(CC(O)COc2cccc3ccccc23)CC1` (stereo not given), the Fall entry in the test with Rattus norvegicus [3], in the test on Rattus norvegicus [4] and with Rattus norvegicus [5] was “Not significant” throughout. In the test on Rattus norvegicus [2], the SP worked out at 170 mmHg.
For the compound `COc1ccc(NC(=O)NC2CCN(CC(O)C3COc4ccccc4O3)CC2)cc1` (stereo not given), the Fall result with Rattus norvegicus [3] is “Not significant”; in the test with Rattus norvegicus [1] it was 17%; in the test with Rattus norvegicus [5] it was “Not significant”. In addition, in the test with Rattus norvegicus [2], the SP stood at 190 mmHg.
On to `N/C(S)=N/C1CCN(CCc2c[nH]c3ccccc23)CC1`, for which the Fall result with Rattus norvegicus [3] is “Not significant”; in the test with Rattus norvegicus [1], 20%; with Rattus norvegicus [5] it was “Not significant”. Besides, the SP with Rattus norvegicus [2] amounted to 189 mmHg.
Regarding `O=C(NC1CCCCC1)NC1CCN(CC(O)C2COc3ccccc3O2)CC1` (stereo not given), the Fall entry in the test on Rattus norvegicus [3] was “Not significant”; with Rattus norvegicus [1], 26%; in the test with Rattus norvegicus [5], “Not significant”. In addition, the SP in the test on Rattus norvegicus [2] is listed as 172 mmHg.
On to `COc1ccc(C(=O)NC(=O)NC2CCN(CC(O)COc3ccccc3OC)CC2)cc1` (stereo not given), for which the Fall entry in the test with Rattus norvegicus [3], in the test on Rattus norvegicus [4] and with Rattus norvegicus [5] was “Not significant” throughout. The compound further returned an SP with Rattus norvegicus [2] of 162 mmHg.
As to `CC(=O)Nc1ccc(OCC(O)CN2CCC(NC(=O)NC(=O)c3ccccc3)CC2)cc1` (stereo not given), the Fall entry with Rattus norvegicus [3], with Rattus norvegicus [4] and in the test on Rattus norvegicus [5] was “Not significant” throughout. The same compound registered an SP in the test with Rattus norvegicus [2] of 179 mmHg.
`N=C(NC(=O)c1ccccc1)NC1CCN(CCCC(=O)c2ccccc2)CC1`: the Fall entry in the test with Rattus norvegicus [3], in the test with Rattus norvegicus [4] and in the test with Rattus norvegicus [5] was “Not significant” each time. The compound further yielded an SP in the test with Rattus norvegicus [2] of 188 mmHg.
On to `O=C(NC(=O)c1ccccc1)NC1CCN(CC(O)c2ccccc2)CC1` (stereo not given), for which the Fall result in the test with Rattus norvegicus [3] was “Not significant”; with Rattus norvegicus [1] it was 21%; in the test with Rattus norvegicus [5], “Not significant”. This compound also showed an SP in the test on Rattus norvegicus [2] of 182 mmHg.
Consider `O=C(NC(=S)NC1CCN(CCc2c[nH]c3ccccc23)CC1)c1ccccc1`, for which the Fall entry in the test on Rattus norvegicus [3], in the test with Rattus norvegicus [4] and in the test on Rattus norvegicus [5] was “Not significant” in each case. Moreover, the SP in the test on Rattus norvegicus [2] was determined as 200 mmHg.
`OC(CN1CCC(/N=C(\S)Nc2ccccc2)CC1)C1COc2ccccc2O1` (stereo not given): the Fall result in the test with Rattus norvegicus [3] is “Not significant”; in the test on Rattus norvegicus [1], 26%; with Rattus norvegicus [5], “Not significant”. For the same compound, the SP in the test on Rattus norvegicus [2] is listed as 182 mmHg.
On to `O=C(NC(=O)c1ccccc1)NC1CCN(CC(O)C2COc3ccccc3O2)CC1` (stereo in doubt; 28) [listing 1 of 2 here], for which the Fall entry in the test on Rattus norvegicus [3], in the test on Rattus norvegicus [4] and in the test on Rattus norvegicus [5] was “Not significant” each time.
As to `O=C(NC(=O)c1ccc(F)cc1)NC1CCN(CC(O)C2COc3ccccc3O2)CC1` (stereo not given), the Fall result in the test with Rattus norvegicus [3] was “Not significant”; in the test with Rattus norvegicus [1] it was 17%; in the test on Rattus norvegicus [5], “Not significant”. This compound also had an SP with Rattus norvegicus [2] of 183 mmHg.
In the case of `O=C(NC(=O)c1cccs1)NC1CCN(CCCC(=O)c2ccccc2)CC1`, the Fall entry in the test on Rattus norvegicus [3] is “Not significant”; with Rattus norvegicus [1] it was 30%; with Rattus norvegicus [5], “Not significant”. In the test on Rattus norvegicus [2], this compound gave an SP of 190 mmHg.
For `O=C(NC(=O)c1ccccc1)NC1CCN(CC(=O)c2ccccc2)CC1`, the Fall result in the test on Rattus norvegicus [3] is “Not significant”; with Rattus norvegicus [1] it was -23%; in the test with Rattus norvegicus [5] it was “Not significant”. The same compound yielded an SP with Rattus norvegicus [2] of 166 mmHg.
On to `O=C(NC(=O)c1ccccc1)NC1CCN(CC(O)COc2cccc3ccccc23)CC1` (stereo not given), for which the Fall entry in the test on Rattus norvegicus [3], with Rattus norvegicus [4] and in the test on Rattus norvegicus [5] was “Not significant” in each case. In the test with Rattus norvegicus [2], the SP stood at 185 mmHg.
`O=C(NC(=O)c1ccccc1)NC1CCN(CC(=O)c2c[nH]c3ccccc23)CC1`: the Fall result in the test on Rattus norvegicus [3], in the test with Rattus norvegicus [4] and with Rattus norvegicus [5] was “Not significant” throughout. The same compound came in with an SP in the test on Rattus norvegicus [2] of 178 mmHg.
As to `O=C(NC(=O)c1ccccc1)NC1CCN(CC(O)C2COc3ccccc3O2)CC1` (stereo in doubt; 29) [listing 1 of 2 here], the Fall result in the test with Rattus norvegicus [3], in the test on Rattus norvegicus [4] and with Rattus norvegicus [5] was “Not significant” throughout.
`CCN(C(=O)Nc1ccccc1)C1CCN(CCc2c[nH]c3ccccc23)CC1`: the Fall result in the test on Rattus norvegicus [3], in the test on Rattus norvegicus [4] and with Rattus norvegicus [5] was “Not significant” in each case. The compound also showed an SP in the test on Rattus norvegicus [2] of 170 mmHg.
As for `COc1ccc(C(=O)NC(=O)NC2CCN(CC(O)C3COc4ccccc4O3)CC2)cc1` (stereo not given), the Fall entry in the test on Rattus norvegicus [3], in the test on Rattus norvegicus [4] and in the test on Rattus norvegicus [5] was “Not significant” throughout. Moreover, in the test with Rattus norvegicus [2], the SP amounted to 165 mmHg.
`O=C(Nc1ccccc1)NC1CCN(CCCC(=O)c2c[nH]c3ccccc23)CC1`: the Fall result in the test on Rattus norvegicus [3], with Rattus norvegicus [4] and in the test with Rattus norvegicus [5] was “Not significant” in each case. The compound also showed an SP in the test on Rattus norvegicus [2] of 187 mmHg.
Regarding `O=C(NC(=O)c1ccccc1)NC1CCN(CC(=O)C2COc3ccccc3O2)CC1` (stereo not given), the Fall entry in the test on Rattus norvegicus [3], in the test on Rattus norvegicus [4] and in the test on Rattus norvegicus [5] was “Not significant” throughout. In the test on Rattus norvegicus [2], the SP is on record as 181 mmHg.
Take `O=C(NC1CCCCC1)NC1CCN(CCc2c[nH]c3ccccc23)CC1`: the Fall result in the test with Rattus norvegicus [3] was “Not significant”; with Rattus norvegicus [1], 15%; in the test with Rattus norvegicus [5] it was “Not significant”. The compound also yielded an SP with Rattus norvegicus [2] of 176 mmHg.
In the case of `O=C(NC(=O)c1ccccc1)NC1CCN(CCCc2c[nH]c3ccccc23)CC1`, the Fall entry with Rattus norvegicus [3], with Rattus norvegicus [4] and in the test with Rattus norvegicus [5] was “Not significant” each time. For the same compound, the SP in the test on Rattus norvegicus [2] is 191 mmHg.
In the case of `O=C(NC(=O)c1ccccc1)NC1CCN(CCc2ccccc2)CC1`, the Fall result in the test with Rattus norvegicus [3], with Rattus norvegicus [4] and in the test with Rattus norvegicus [5] was “Not significant” in each case. Also, the SP in the test with Rattus norvegicus [2] was determined as 180 mmHg.
On to `O=C(NC(=O)c1cccs1)NC1CCN(CCCC(=O)c2c[nH]c3ccccc23)CC1`, for which the Fall result in the test on Rattus norvegicus [3], in the test on Rattus norvegicus [4] and in the test on Rattus norvegicus [5] was “Not significant” throughout. Moreover, the SP in the test with Rattus norvegicus [2] was 181 mmHg.
On to `O=C(NC(=O)c1ccccc1)NC1CCN(CC(O)C2COc3ccccc3O2)CC1` (stereo in doubt; 29) [listing 2 of 2 here], for which, in the test with Rattus norvegicus [2] (50 mg/kg), the SP turned out to be 178 mmHg.
On to `O=C(Nc1ccccc1)NC1CCN(CC(O)C2COc3ccccc3O2)CC1` (stereo in doubt; 31) [listing 2 of 2 here], for which the Fall result with Rattus norvegicus [3] and in the test on Rattus norvegicus [5] was “Not significant” throughout.
As for `N=C(NC(=O)c1ccccc1)NC1CCN(CCc2c[nH]c3ccccc23)CC1`, the Fall result with Rattus norvegicus [3], in the test with Rattus norvegicus [4] and in the test on Rattus norvegicus [5] was “Not significant” in each case. This compound also displayed an SP with Rattus norvegicus [2] of 165 mmHg.
Turning to `O=C(Nc1ccccc1)NC1CCN(CC(O)C2COc3ccccc3O2)CC1` (stereo in doubt; 30) [listing 1 of 2 here], the Fall result in the test on Rattus norvegicus [3], in the test on Rattus norvegicus [4] and in the test with Rattus norvegicus [5] was “Not significant” throughout.
For `COc1ccccc1OCC(O)CN1CCC(NC(=O)NC(=O)c2ccccc2)CC1` (stereo not given), the Fall entry in the test on Rattus norvegicus [3] is “Not significant”; in the test with Rattus norvegicus [1] it was 17%; in the test on Rattus norvegicus [5], “Not significant”. Moreover, the SP in the test on Rattus norvegicus [2] was 189 mmHg.
On to `COc1ccccc1OCC(O)CN1CCC(NC(=O)NC(=O)c2ccc(F)cc2)CC1` (stereo not given), for which the Fall entry in the test with Rattus norvegicus [3], in the test on Rattus norvegicus [4] and with Rattus norvegicus [5] was “Not significant” each time. Further, the SP in the test on Rattus norvegicus [2] was determined as 196 mmHg.
Turning to `O=C(NC(=S)NC1CCN(CC(O)C2COc3ccccc3O2)CC1)c1ccc(Cl)cc1` (stereo not given), the Fall entry in the test on Rattus norvegicus [3], in the test with Rattus norvegicus [4] and with Rattus norvegicus [5] was “Not significant” in each case. For the same compound, in the test with Rattus norvegicus [2], the SP worked out at 175 mmHg.
With `O=C(NC(=O)c1ccccc1)NC1CCN(CC(O)C2COc3ccccc3O2)CC1` (stereo in doubt; 28) [listing 2 of 2 here], the SP with Rattus norvegicus [2] (50 mg/kg) is 174 mmHg.
Take `CN(C(=O)NC(=O)c1ccccc1)C1CCN(CCc2c[nH]c3ccccc23)CC1`: the Fall result was “Not significant” with Rattus norvegicus [3], 40% with Rattus norvegicus [1] and “Not significant” in the test on Rattus norvegicus [5]. This compound also returned an SP with Rattus norvegicus [2] of 186 mmHg.
`O=C(Nc1ccccc1)NC1CCN(CC(O)C2COc3ccccc3O2)CC1` (stereo in doubt; 30) [listing 2 of 2 here]: the SP with Rattus norvegicus [2] (50 mg/kg) was found to be 182 mmHg.
For `O=C(Nc1cccc(C(F)(F)F)c1)NC1CCN(CCCC(=O)c2ccccc2)CC1`, the Fall result in the test on Rattus norvegicus [3], with Rattus norvegicus [4] and with Rattus norvegicus [5] was “Not significant” each time. Moreover, the SP in the test on Rattus norvegicus [2] is 177 mmHg.
Take `O=C(NC(=O)c1ccccc1)NC1CCN(CCCC(=O)c2c[nH]c3ccccc23)CC1`: the Fall entry in the test on Rattus norvegicus [3] is “Not significant”; with Rattus norvegicus [1] it was 16%; in the test on Rattus norvegicus [5] it was “Not significant”. In the test with Rattus norvegicus [2], this compound came in with an SP of 187 mmHg.
